Data on three molecules can be found in ChEMBL document CHEMBL1129305, “Drug delivery systems. 2. Camptothecin 20-O-poly(ethylene glycol) ester transport forms” (J Med Chem, 1996).

Data set [1] can be described thus: Half life in PBS buffer (pH 7.4) at 37 degree C (DMSO employed as cosolvent). The settings on record: PBS buffer with DMSO as cosolvent. In kind it is ADME. The method in brief: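 Hydrolysis run at 37 °C in PBS pH 7.4 with DMSO as cosolvent. Half-life recorded in duplicate, with SD ±10%.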
For data set [2], the system named is Mus musculus. Nature of the data set: Ratio between mean time to death of treated versus control (survivors at 40 days) at a dose of 16 mg/kg of camptothecin, mice dosed days 1-5. In kind it is functional. The method in brief: (§1)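 Mice bearing P388 leukemia dosed ip on days 1–5 to a total of 16 mg/kg camptothecin equivalents, given as aqueous solution or lipid suspension. Groups were 10–20 mice against untreated controls, with survivors counted at 40 days. Read-outs were mean time to death, T/C and ILS = (T/C−1)×100, compared by Student t test assuming equal variances.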

Data set [3] concerns Mus musculus. Nature of the data set: Mean time to death at a dose of 16 mg/kg of camptothecin, mice dosed days 1-5. As to conditions: in vivo. In kind it is ADME, organism-based. Also noted: dose 16 mg/kg. The method in brief: as §1
The subject of data set [4] is Mus musculus. Description: Percentage of increased life expectancies (ILS) of mice at a dose of 16 mg/kg camptothecin; ILS = (T/C-1) X 100. In kind it is functional. The method in brief: as §1
A short description of data set [5]: Half life in PBS buffer (pH 5.6) at 37 degree C. In kind it is ADME. The method in brief: (§2)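 Hydrolysis run at 37 °C in PBS, pH 5.6 or pH 7.4 as stated in the line. Half-life is the time for loss of the ester. Runs done in duplicate, with SD ±10%.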
The nature of data set [6]: Half life in PBS buffer (pH 7.4) at 37 degree C. In kind it is ADME. The method in brief: as §2
Data set [7] is described as follows: Half life in rat plasma at 37 degree C. In kind it is ADME, organism-based. The method in brief: (§3)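 Ester incubated at 37 °C in rat or human plasma. Half-life recorded as disappearance of the transport form, with release of parent drug also followed over time. Runs done in duplicate, with SD ±10%.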
A short description of data set [8]: Half life in human plasma at 37 degree C. In kind it is ADME, organism-based. The method in brief: as §3

A value given as a limit tells only on which side of the number the result lay.

Take `CC[C@@]1(OC(C)=O)C(=O)OCc2c1cc1n(c2=O)Cc2cc3ccccc3nc2-1`: the half-life – broadly, the time in which the quantity being followed falls by half – in data set [1] is more than 72 h.

In the case of `CC[C@@]1(O)C(=O)OCc2c1cc1n(c2=O)Cc2cc3ccccc3nc2-1` [CAMPTOTHECIN], the T/C with Mus musculus [2] is 2.93. Also, the “Mean time to death” value with Mus musculus [3] was 38.7 days. The ILS – broadly, how much longer treated animals lived than controls – at 16 mg/kg in the data set on Mus musculus [4] was 193%.

With `CC[C@@]1(OC(=O)CN)C(=O)OCc2c1cc1n(c2=O)Cc2cc3ccccc3nc2-1.O=C(O)C(F)(F)F`, in the data set on Mus musculus [2], the T/C was found to be 1.64. The half-life in data set [5] is 16 h; in data set [6], 3.5 h; in data set [7], 0.5 h; in data set [8], 0.25 h. This molecule also returned a Mean time to death with Mus musculus [3] of 21.7 days. Moreover, the ILS at 16 mg/kg with Mus musculus [4] was found to be 64%.
